An excerpt weighted towards active compounds, which were near 1.8% of everything screened.
M5 antag: CHRM5 antagonism in calcium assay; P08912; inhibition, % at 3 µM; CHO-hM5 cells, Fluo-8 calcium fluorescence, ACh EC80; 360,000 compounds, 0.59% hits; AID 624040;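 active means inhibition above a per-plate cutoff, the mean of that plate's test compounds plus 3 SD, cut at about 27% in these data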;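 further: 0% = acetylcholine EC80 with DMSO and 100% = DMSO without agonist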
M4 ag: CHRM4 agonism in calcium assay; P08173; CHO-K1 hM4/Gqi5, Fluo-8 calcium fluorescence; vehicle 0%, full acetylcholine response 100%; activation, % at 3 µM; 360,000 compounds, 0.14% hits; AID 624127;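 active means activation above the run mean over all test wells plus 3 SD, cut at about 32% in these data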;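 further: peak over basal fluorescence ratio per well then scaled between controls; 0% = DMSO wells and 100% = acetylcholine at EC100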
Target sequence (P08173 whole entry, looked up): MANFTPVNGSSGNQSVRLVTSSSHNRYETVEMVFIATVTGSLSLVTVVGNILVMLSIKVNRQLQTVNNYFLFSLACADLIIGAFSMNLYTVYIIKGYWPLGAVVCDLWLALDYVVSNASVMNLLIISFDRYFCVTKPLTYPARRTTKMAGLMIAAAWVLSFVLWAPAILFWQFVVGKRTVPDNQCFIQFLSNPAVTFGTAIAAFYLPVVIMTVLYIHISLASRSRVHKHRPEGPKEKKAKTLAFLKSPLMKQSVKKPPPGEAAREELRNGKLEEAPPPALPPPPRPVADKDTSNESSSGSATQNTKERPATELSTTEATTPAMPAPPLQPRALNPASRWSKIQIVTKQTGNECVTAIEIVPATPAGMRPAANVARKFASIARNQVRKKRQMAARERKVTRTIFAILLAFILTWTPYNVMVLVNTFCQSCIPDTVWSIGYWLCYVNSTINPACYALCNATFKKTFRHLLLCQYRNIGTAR
CHRM4 PAM: CHRM4 positive allosteric modulation; P08173; CHO-K1 hM4/Gqi5, Fluo-8 calcium fluorescence, ACh EC20; 0% = ACh EC20, 100% = maximal ACh; activation, % at 3 µM; 360,000 compounds, 0.4% hits;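 active means activation above its plate's cutoff, the mean activation of sample wells plus 3 SD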
M5 PAM: positive allosteric modulators of human muscarinic M5 receptor; P08912; CHO-K1 hM5, Fluo-8 calcium, ACh EC20 PAM; 0% = ACh EC20, 100% = ACh EC100; activation, % at 3 µM; 360,000 compounds, 0.3% hits;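 active means activation above the run cutoff, the mean activation of all test compounds plus 3 SD, cut at about 18% in these data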
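system = human M5 receptor in CHO-K1 cells | compound = one concentration, 3 µM final (nominal) | schedule = Post-acetylcholine fluorescence recording 140 s | signal = Fluo-8 calcium dye fluorescence, kinetic read | benchmarks = low control EC20 acetylcholine (0%), high control EC100 acetylcholine (100%) | repeats = singlicate, one well per test compound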
M5 ag: CHRM5 agonism in calcium assay; P08912; 360,000 compounds, 0.19% hits; CHO-K1 hM5 cells, Fluo-8 calcium fluorescence; 0% DMSO wells, 100% maximal acetylcholine response; AID 624037; activation, % at 3 µM;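 active means activation above the run's mean over test compounds plus 3 SD, cut at about 23% in these data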;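 further: signal is peak over basal fluorescence ratio across the kinetic read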
CHRM4 antagonist: CHRM4 antagonism in calcium assay; P08173; CHO-hM4 cells, ACh EC80, Fluo-8 calcium fluorescence; inhibition, % at 3 µM; 360,000 compounds, 0.73% hits; AID 624125;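 active means inhibition above its plate's cutoff, the mean inhibition of sample wells plus 3 SD, cut at about 27% in these data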;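 further: 0% = acetylcholine EC80 with DMSO and 100% = DMSO without agonist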
* = called active by the depositor.

For Cc1ccc(N2CN(CCc3ccccc3)CNC2=S)cc1 the results were M5 antag -2, M4 ag 0, CHRM4 PAM 14*, M5 PAM 16, M5 ag 1 and CHRM4 antagonist -7.
For Cc1onc(-c2c(Cl)cccc2Cl)c1C(=O)N1CCc2ccccc2C1 the results were M5 antag 12, M4 ag -1, CHRM4 PAM -16, M5 PAM -22, M5 ag -8 and CHRM4 antagonist 32*.
Screening COc1ccc(NC(=O)COC(=O)CC2CCCC2)cc1Cl returned M5 antag 0, M4 ag 1, CHRM4 PAM -2, M5 PAM 1, M5 ag 1 and CHRM4 antagonist -4.
Screening CCCOC(=O)c1ccc(Oc2coc3c(CN(CC)CC)c(O)ccc3c2=O)cc1 returned M5 antag -10, M4 ag 2, CHRM4 PAM -20, M5 PAM -9, M5 ag -10 and CHRM4 antagonist 93*.
For CC1(C(=O)NS(=O)(=O)c2cccs2)CCN1C(=O)C1CCCCC1 (centres undefined) the results were M5 antag 5, M4 ag 1, CHRM4 PAM 3, M5 PAM -3, M5 ag 0 and CHRM4 antagonist -5.
`COCCn1c(Cc2ccccc2)nnc1SCC(=O)NC1CC1` gave M5 antag 22, M4 ag 0, CHRM4 PAM -3, M5 PAM -5, M5 ag -3 and CHRM4 antagonist 5.
For CN(C)CCOC1c2ccccc2CSc2ccccc21 (centres undefined) the results were M5 antag 99*, M4 ag 1, CHRM4 PAM -16, M5 PAM -28, M5 ag -19 and CHRM4 antagonist 98*.
`COc1ccc(NC(=S)NC(NC(=O)c2ccc(Cl)cc2Cl)C(Cl)(Cl)Cl)c([N+](=O)[O-])c1` (centres undefined) gave M5 antag 28*, M4 ag 11, CHRM4 PAM -1, M5 PAM -21, M5 ag 6 and CHRM4 antagonist -3.
Screening COc1ccc(NC2=C(Cl)C(=O)N(c3ccccc3)C2=O)c(OC)c1 returned M5 antag -3, M4 ag 2, CHRM4 PAM -6, M5 PAM -1, M5 ag 2 and CHRM4 antagonist -3.
Screening Cc1ccc(C)c(N2C(=O)CC(Cc3ccccc3)C2=O)c1 (centres undefined) returned M5 antag -1, M4 ag -1, CHRM4 PAM -4, M5 PAM -1, M5 ag 4 and CHRM4 antagonist 3.
For Cc1c(N=C/C=C/c2ccccc2)c(=O)n(-c2ccccc2)n1C the results were M5 antag 27, M4 ag 0, CHRM4 PAM -17, M5 PAM -23, M5 ag -7 and CHRM4 antagonist 53*.
For O=C(CC[C@H]1O[C@@H](n2ccc(=O)[nH]c2=O)[C@H](O)[C@@H]1O)NCc1cccc2ccccc12 the results were M5 antag 8, M4 ag 1, CHRM4 PAM 21*, M5 PAM 10, M5 ag -1 and CHRM4 antagonist -8.
For O=C(Nc1cnn(Cc2ccc(Cl)cc2Cl)c1)c1noc2c1CCCC2 the results were M5 antag 0, M4 ag 5, CHRM4 PAM -5, M5 PAM -5, M5 ag 1 and CHRM4 antagonist 4.
`CC(C)[C@H](NC(=O)OCc1ccccc1)C(=O)OCC(=O)NC1CCCCC1` gave M5 antag 0, M4 ag 1, CHRM4 PAM 1, M5 PAM -3, M5 ag -4 and CHRM4 antagonist 0.
Screening CN(C)S(=O)(=O)c1ccc2c(c1)Cc1cc(S(=O)(=O)N(C)C)ccc1-2 returned M5 antag -1, M4 ag 0, CHRM4 PAM -1, M5 PAM -1, M5 ag -1 and CHRM4 antagonist -1.
CCC(=O)N1CCc2cc(S(=O)(=O)NCCN3CCCCC3CC)ccc21 (centres undefined) was read as M5 antag -9, M4 ag 0, CHRM4 PAM 1, M5 PAM 24*, M5 ag -10 and CHRM4 antagonist -6.
`COc1cccc(CN(C)C(=O)c2ccc(OCC(=O)Nc3cccc(C(F)(F)F)c3)c(OC)c2)c1` gave M5 antag 29*, M4 ag 21, CHRM4 PAM -12, M5 PAM -29, M5 ag 4 and CHRM4 antagonist 19.
For Cc1cc(C(=O)N2CCC2(C)C(=O)O)c(C)o1 (centres undefined) the results were M5 antag -19, M4 ag 1, CHRM4 PAM 18*, M5 PAM 5, M5 ag 0 and CHRM4 antagonist -25.
`CCOC(=O)c1nn(-c2ccc(C)cc2)c(=O)cc1OCC(=O)Nc1cc(C)ccc1OC` gave M5 antag -11, M4 ag -1, CHRM4 PAM -2, M5 PAM 10, M5 ag 0 and CHRM4 antagonist -14.
`COc1ccc(C(=O)N2CCC(C)(C(=O)O)C2)c(OC)c1` (centres undefined) gave M5 antag 2, M4 ag 1, CHRM4 PAM 1, M5 PAM 1, M5 ag 0 and CHRM4 antagonist -2.
Screening CCCSc1ccc(-c2nn(-c3ccccc3)cc2/C=C(/C#N)C(=O)N2CCOCC2)cc1 returned M5 antag 24, M4 ag 0, CHRM4 PAM 11, M5 PAM 44*, M5 ag 0 and CHRM4 antagonist -8.
Nc1cnccc1C(=O)O was read as M5 antag 3, M4 ag 5, CHRM4 PAM 3, M5 PAM -15, M5 ag 24* and CHRM4 antagonist 3.
`CC1CCCCC12NC(=O)N(CC(=O)OCc1cccc(F)c1)C2=O` (centres undefined) gave M5 antag 2, M4 ag 3, CHRM4 PAM 2, M5 PAM 2, M5 ag 3 and CHRM4 antagonist 4.
COc1ccc2c(c1)OC[C@H]1[C@H]2N2C(=O)c3ccccc3NC(=O)[C@@]2(C)[C@H]1c1ccccc1 was read as M5 antag 12, M4 ag 2, CHRM4 PAM -11, M5 PAM -20, M5 ag -6 and CHRM4 antagonist 56*.
